Experimental data: ChEMBL document CHEMBL1132950, “Synthesis, structure, and antitumor activity of a novel tetranuclear titanium complex” (J Med Chem, 2000)

Tests used:
Mus musculus [1] = assay: In vivo activity expressed as life span value of average treated / untreated AJ mice for 15/6 days (SEM value = 2.54); format: functional, organism-based
In short: (§1)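 Female AJ mice (20–25 g, 5–8 weeks) received 10^6 TA-3 ascites cells ip. From day 3 they got 0.1 mL ip of liposomal complex (1.5×10^-2 M in Ti complex, 0.9% NaCl), each dose equal to 6.2 mg/kg, daily for 1–5 consecutive days. Groups had 5–7 animals. Survival days are given as treated/untreated.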

HEp-2 [2] = assay: In vitro percentage of live HEP-2 cells after treatment at 8 uM; format: functional, cell-based; details: Homo sapiens
In short: (§2)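 Ti complex encapsulated in DPPC liposomes and diluted in 0.9% NaCl. It was added to monolayer cells grown in L-15 with 5% fetal calf serum, penicillin G and gentamicin at 37 °C and 100% humidity, then incubated 72 h at 37 °C. Cells were trypsinized and stained with 0.4% trypan blue, and live cells were counted in a Neubauer chamber. Viability is treated/control viable cells ×100. Five runs.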

HEp-2 [3] = assay: In vitro percentage of live HEP-2 cells after treatment at 500 uM; format: functional, cell-based; details: Homo sapiens; in short: as §2
Mus musculus [4] = assay: In vivo activity expressed as life span value of average treated / untreated AJ mice for 9.6/6 days (SEM value = 1.55); format: functional, organism-based; details: in the assay text read “9.3/6 days” for “9.6/6 days”; in short: as §1
Mus musculus [5] = assay: In vivo activity expressed as life span value of average treated / untreated AJ mice for 17.6/6 days (SEM value = 2.93); format: functional, organism-based; in short: as §1
HEp-2 [6] = assay: In vitro percentage of live HEP-2 cells after treatment at 80 uM; format: functional, cell-based; details: Homo sapiens; in short: as §2
Mus musculus [7] = assay: In vivo activity expressed as life span value of average treated / untreated AJ mice for 11.3/6 days (SEM value = 1.88); format: functional, organism-based; in short: as §1
Mus musculus [8] = assay: In vivo activity expressed as life span value of average treated / untreated CF-1 mice for 20/13 days (SEM value = 1.54); format: functional, organism-based
In short: (§3)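 Female CF-1 mice (30–35 g, 5–8 weeks) received 10^6 TA-3 ascites cells ip. Three days later, daily ip injections of 0.1 mL DPPC-liposomal complex (1.5×10^-2 M in Ti complex, in 0.9% NaCl) began, each dose equal to 4.1 mg/kg, given for 1–5 consecutive days. Groups had 5–7 mice. Mean survival days are given as treated/untreated.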

Vero [9] = assay: In vitro percentage of live Vero cells after treatment at 100 uM; format: functional, cell-based; details: Chlorocebus sabaeus; in short: as §2
Mus musculus [10] = assay: In vivo activity expressed as life span value of average treated / untreated AJ mice for 11.6/6 days (SEM value = 1.93); format: functional, organism-based; in short: as §1
HEp-2 [11] = assay: In vitro percentage of live HEP-2 cells after treatment at 100 uM; format: functional, cell-based; details: Homo sapiens; in short: as §2
Mus musculus [12] = assay: In vivo activity expressed as life span value of average treated / untreated CF-1 mice for 25/13 days (SEM value = 1.92); format: functional, organism-based; in short: as §3
Vero [13] = assay: In vitro percentage of live Vero cells after treatment at 80 uM; format: functional, cell-based; details: Chlorocebus sabaeus; in short: as §2
Vero [14] = assay: In vitro percentage of live Vero cells after treatment at 8 uM; format: functional, cell-based; details: Chlorocebus sabaeus; in short: as §2
Vero [15] = assay: In vitro percentage of live Vero cells after treatment at 500 uM; format: functional, cell-based; details: Chlorocebus sabaeus; in short: as §2
Mus musculus [16] = assay: In vivo activity expressed as life span value of average treated / untreated CF-1 mice for 25.2/13 days (SEM value = 1.94); format: functional, organism-based; in short: as §3
Mus musculus [17] = assay: In vivo activity expressed as life span value of average treated / untreated CF-1 mice for 26/13 days (SEM value = 2); format: functional, organism-based; in short: as §3

Substance: cyclo-Tetrakis[bis(1-phenyl-3-methyl-4-benzoylpyrazol-5-onato)-mu-oxotitanium(IV)]
- T/C (Mus musculus [1]): 254%
- viability (HEp-2 [2]): 77.4%
- viability (HEp-2 [3]): 30%
- T/C (Mus musculus [4]): 155%
- T/C (Mus musculus [5]): 293%
- viability (HEp-2 [6]): 77.4%
- T/C (Mus musculus [7]): 188%
- T/C (Mus musculus [8]): 154%
- viability (Vero [9]): 97.1%
- T/C (Mus musculus [10]): 193%
- viability (HEp-2 [11]): 40.3%
- T/C (Mus musculus [12]): 192%
- viability (Vero [13]): 98.4%
- viability (Vero [14]): 100%
- viability (Vero [15]): 95.2%
- T/C (Mus musculus [16]): 194%
- T/C (Mus musculus [17]): 200%
